Experimental data taken from ChEMBL document CHEMBL4190262, “Tuning of β-glucosidase and α-galactosidase inhibition by generation and in situ screening of a library of pyrrolidine-triazole hybrid molecules” (Eur J Med Chem, 2017).
The source made the active and inactive calls. No cut-off for these calls is given here.

Legend:
[1] = biological target: Beta-galactosidase (Escherichia coli) (UniProt Q8VNN2); test: Inhibition of Escherichia coli beta-galactosidase at 1 mM using p-nitrophenyl glycopyranoside preincubated for 5 mins followed by substrate addition measured after 20 mins by visible absorption spectroscopic method relative to control
Beta-galactosidase (Escherichia coli), sequence (Q8VNN2 whole entry, looked up): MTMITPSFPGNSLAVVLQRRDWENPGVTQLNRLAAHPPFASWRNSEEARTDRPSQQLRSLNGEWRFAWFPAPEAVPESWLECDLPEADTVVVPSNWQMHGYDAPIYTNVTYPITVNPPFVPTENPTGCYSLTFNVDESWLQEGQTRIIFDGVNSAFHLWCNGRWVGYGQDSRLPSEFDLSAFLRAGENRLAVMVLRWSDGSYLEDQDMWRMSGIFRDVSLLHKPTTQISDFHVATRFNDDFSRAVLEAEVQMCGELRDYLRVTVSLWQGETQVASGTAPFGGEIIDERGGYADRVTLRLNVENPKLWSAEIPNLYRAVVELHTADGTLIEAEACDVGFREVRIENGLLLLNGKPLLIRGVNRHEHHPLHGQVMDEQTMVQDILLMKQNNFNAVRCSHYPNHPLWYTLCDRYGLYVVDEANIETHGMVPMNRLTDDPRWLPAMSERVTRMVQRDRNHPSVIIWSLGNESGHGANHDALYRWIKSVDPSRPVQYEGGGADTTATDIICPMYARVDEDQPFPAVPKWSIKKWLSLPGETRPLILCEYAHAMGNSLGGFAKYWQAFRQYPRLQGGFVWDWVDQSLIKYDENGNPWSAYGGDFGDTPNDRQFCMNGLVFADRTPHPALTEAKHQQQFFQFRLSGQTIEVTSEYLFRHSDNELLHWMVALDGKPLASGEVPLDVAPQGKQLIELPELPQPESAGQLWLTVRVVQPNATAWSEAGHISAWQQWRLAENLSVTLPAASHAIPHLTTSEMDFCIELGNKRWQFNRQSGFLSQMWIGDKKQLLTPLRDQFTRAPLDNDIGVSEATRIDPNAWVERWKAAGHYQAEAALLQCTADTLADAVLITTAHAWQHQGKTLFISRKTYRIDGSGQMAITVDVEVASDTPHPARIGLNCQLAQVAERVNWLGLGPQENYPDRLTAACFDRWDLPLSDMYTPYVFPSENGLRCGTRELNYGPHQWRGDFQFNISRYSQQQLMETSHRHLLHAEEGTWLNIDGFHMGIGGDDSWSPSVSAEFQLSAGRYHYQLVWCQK
Method in brief: (§1)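 Test compound at 1 mM in well. Mix: 0.01–0.5 units/mL enzyme plus 10 mM p-nitrophenyl glycopyranoside (aqueous solution), buffered to the enzyme's optimal pH. Enzyme and inhibitor preincubated 5 min at rt. Substrate then added and incubated 20 min at 37 °C. Stopped with sodium borate (pH 9.8). p-Nitrophenolate read at 405 nm. Duplicates averaged.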

[2] = biological target: T1, Beta-galactosidase (Aspergillus oryzae) (UniProt B7VU80); test: Inhibition of Aspergillus oryzae beta-galactosidase at 1 mM using p-nitrophenyl glycopyranoside preincubated for 5 mins followed by substrate addition measured after 20 mins by visible absorption spectroscopic method relative to control; method in brief: as §1
T1 sequence (whole entry): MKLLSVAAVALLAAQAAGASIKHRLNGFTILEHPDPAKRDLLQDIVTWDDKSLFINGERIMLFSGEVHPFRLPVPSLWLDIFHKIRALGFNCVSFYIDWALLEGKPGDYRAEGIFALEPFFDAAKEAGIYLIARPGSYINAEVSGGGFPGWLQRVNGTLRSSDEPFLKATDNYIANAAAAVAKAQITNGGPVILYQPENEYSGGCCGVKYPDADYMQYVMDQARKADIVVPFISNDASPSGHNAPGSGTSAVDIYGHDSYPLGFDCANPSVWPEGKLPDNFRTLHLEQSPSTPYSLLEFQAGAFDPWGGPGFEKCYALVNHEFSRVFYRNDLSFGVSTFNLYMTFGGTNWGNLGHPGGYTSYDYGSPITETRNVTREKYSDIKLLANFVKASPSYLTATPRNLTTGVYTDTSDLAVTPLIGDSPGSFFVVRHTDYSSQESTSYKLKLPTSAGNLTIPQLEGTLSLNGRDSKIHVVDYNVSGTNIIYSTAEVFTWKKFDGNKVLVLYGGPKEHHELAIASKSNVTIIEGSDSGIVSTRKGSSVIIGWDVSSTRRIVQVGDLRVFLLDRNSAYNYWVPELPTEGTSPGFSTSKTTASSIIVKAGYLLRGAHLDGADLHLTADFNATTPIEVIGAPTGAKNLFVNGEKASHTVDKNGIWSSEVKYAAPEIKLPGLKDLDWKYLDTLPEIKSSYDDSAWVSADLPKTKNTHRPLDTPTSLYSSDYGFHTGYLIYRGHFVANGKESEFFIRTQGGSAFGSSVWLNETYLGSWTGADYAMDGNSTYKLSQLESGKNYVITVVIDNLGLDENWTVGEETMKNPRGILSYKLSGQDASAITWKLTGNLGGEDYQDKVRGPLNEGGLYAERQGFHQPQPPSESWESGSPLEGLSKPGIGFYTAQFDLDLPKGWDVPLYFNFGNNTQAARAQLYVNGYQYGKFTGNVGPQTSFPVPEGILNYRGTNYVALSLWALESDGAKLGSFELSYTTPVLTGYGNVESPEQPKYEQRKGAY

Oryza sativa = test: Inhibition of rice alpha-glucosidase at 1 mM using p-nitrophenyl glycopyranoside preincubated for 5 mins followed by substrate addition measured after 20 mins by visible absorption spectroscopic method relative to control; method in brief: as §1
Aspergillus niger = test: Inhibition of Aspergillus niger amyloglucosidase at 1 mM using p-nitrophenyl glycopyranoside preincubated for 5 mins followed by substrate addition measured after 20 mins by visible absorption spectroscopic method relative to control; method in brief: as §1
[3] = biological target: T2, Lysosomal acid glucosylceramidase (Homo sapiens, UniProt P04062); test: Inhibition of human lysosomal beta-glucocerebrosidase using 4-methylumbelliferyl-beta-D-glucopyranoside as substrate preincubated for 45 mins followed by substrate addition measured after 30 mins by fluorescence spectroscopic method
T2 sequence (P04062 whole entry): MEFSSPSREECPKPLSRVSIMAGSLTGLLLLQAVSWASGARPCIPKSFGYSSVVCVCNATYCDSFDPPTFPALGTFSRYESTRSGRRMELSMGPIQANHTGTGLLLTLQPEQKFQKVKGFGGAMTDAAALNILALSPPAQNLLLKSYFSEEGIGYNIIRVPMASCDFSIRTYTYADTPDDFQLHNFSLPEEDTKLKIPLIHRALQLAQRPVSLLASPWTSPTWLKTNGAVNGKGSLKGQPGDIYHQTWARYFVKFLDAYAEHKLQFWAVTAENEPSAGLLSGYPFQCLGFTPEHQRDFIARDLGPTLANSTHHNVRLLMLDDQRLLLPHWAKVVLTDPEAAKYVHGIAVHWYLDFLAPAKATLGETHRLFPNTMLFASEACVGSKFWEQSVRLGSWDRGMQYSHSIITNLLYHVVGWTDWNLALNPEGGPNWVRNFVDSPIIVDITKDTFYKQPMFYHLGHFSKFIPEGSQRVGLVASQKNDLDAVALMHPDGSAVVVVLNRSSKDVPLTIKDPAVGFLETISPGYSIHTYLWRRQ
Method in brief: (§2)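 Enzyme in 100 mM McIlvaine buffer pH 5.2 with 0.25% sodium taurocholate and 0.1% Triton X-100, with inhibitor. Preincubated at 0 °C for 45 min, then started with 3 mM 4-methylumbelliferyl glycoside substrate solution and incubated 30 min at 37 °C. Stopped with 400 mM glycine-NaOH pH 10.6. 4-Methylumbelliferone fluorescence read at ex 362/em 450 nm.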

[4] = biological target: T3, Alpha-galactosidase A (Homo sapiens) (UniProt P06280); test: Inhibition of human lysosomal alpha-galactosidase A at 1 mM using 4-methylumbelliferyl-alpha-D-galactopyranoside as substrate preincubated for 45 mins followed by substrate addition measured after 30 mins by fluorescence spectroscopic method relative to control; method in brief: as §2
T3 sequence (whole entry): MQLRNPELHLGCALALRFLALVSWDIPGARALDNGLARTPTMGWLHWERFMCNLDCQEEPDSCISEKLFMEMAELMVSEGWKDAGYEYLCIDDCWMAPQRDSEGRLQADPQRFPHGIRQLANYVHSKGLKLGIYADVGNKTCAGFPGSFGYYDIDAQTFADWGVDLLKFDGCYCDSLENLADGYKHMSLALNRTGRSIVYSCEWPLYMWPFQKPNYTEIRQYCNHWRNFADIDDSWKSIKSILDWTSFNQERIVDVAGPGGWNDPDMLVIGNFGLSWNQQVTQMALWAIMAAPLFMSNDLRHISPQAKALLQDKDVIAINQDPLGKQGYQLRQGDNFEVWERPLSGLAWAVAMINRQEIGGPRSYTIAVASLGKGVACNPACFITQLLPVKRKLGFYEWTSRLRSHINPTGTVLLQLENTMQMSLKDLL

[5] = biological target: Alpha-galactosidase (Coffea arabica) (UniProt Q42656); test: Inhibition of coffee beans alpha-galactosidase at 50 uM using p-nitrophenyl glycopyranoside preincubated for 5 mins followed by substrate addition measured after 20 mins by visible absorption spectroscopic method relative to control
Alpha-galactosidase (Coffea arabica), sequence (Q42656 16-378 limits assumed): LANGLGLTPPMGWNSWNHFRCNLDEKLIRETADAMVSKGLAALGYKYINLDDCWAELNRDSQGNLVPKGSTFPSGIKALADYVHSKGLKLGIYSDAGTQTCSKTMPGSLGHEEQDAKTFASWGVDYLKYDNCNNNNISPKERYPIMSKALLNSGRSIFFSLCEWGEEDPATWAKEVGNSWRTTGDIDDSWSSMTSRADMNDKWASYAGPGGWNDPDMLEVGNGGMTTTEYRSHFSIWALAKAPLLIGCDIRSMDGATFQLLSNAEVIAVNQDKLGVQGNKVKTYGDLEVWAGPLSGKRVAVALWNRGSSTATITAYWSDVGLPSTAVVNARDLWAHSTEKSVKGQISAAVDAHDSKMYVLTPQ
Method in brief: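 Crude triazoles from in situ CuAAC (ascorbate/CuSO4, 24 h rt, water-diluted) were screened at 50 μM per well, assuming full conversion. Enzyme was coffee bean α-galactosidase at pH 6, 37 °C, with p-nitrophenyl glycoside substrate and 405 nm read-out. Blanks of CuSO4, ascorbate and each alkyne were run.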

| inhibition [1] | inhibition [2] | inhibition (Oryza sativa) | inhibition (Aspergillus niger) | IC50 [3] | inhibition [4] | inhibition [5] | Structure (SMILES) |
| --- | --- | --- | --- | --- | --- | --- | --- |
| inactive | inactive | inactive | 38% | 11 µM | < 50% |  | O[C@@H]1[C@H](O)CN[C@H]1Cn1cc(-c2ccccc2)nn1 |
| inactive | 41% | inactive | inactive | 28 µM |  | 62% | O[C@@H]1[C@H](O)CN[C@@H]1Cn1cc(-c2ccccc2)nn1 |
